Assay results from different studies.
Lines come from different studies, so protocols differ.
PIK3CA H1047Y: Phosphatidylinositol 4,5-bisphosphate 3-kinase catalytic subunit alpha isoform (PIK3CA, Homo sapiens, UniProt P42336, H1047Y)
PIK3CA: Phosphatidylinositol 4,5-bisphosphate 3-kinase catalytic subunit alpha isoform (PIK3CA, Homo sapiens, UniProt P42336)
PIK3CA E542K: Phosphatidylinositol 4,5-bisphosphate 3-kinase catalytic subunit alpha isoform (PIK3CA, Homo sapiens, UniProt P42336, E542K)
PIK3CA I800L: Phosphatidylinositol 4,5-bisphosphate 3-kinase catalytic subunit alpha isoform (PIK3CA, Homo sapiens, UniProt P42336, I800L)
PIK3CA E545K: Phosphatidylinositol 4,5-bisphosphate 3-kinase catalytic subunit alpha isoform (PIK3CA, Homo sapiens, UniProt P42336, E545K)
PIK3CA Q546K: Phosphatidylinositol 4,5-bisphosphate 3-kinase catalytic subunit alpha isoform (PIK3CA, Homo sapiens, UniProt P42336, Q546K)
PIK3CA H1047L: Phosphatidylinositol 4,5-bisphosphate 3-kinase catalytic subunit alpha isoform (PIK3CA, Homo sapiens, UniProt P42336, H1047L)
PIK3CA E545A: Phosphatidylinositol 4,5-bisphosphate 3-kinase catalytic subunit alpha isoform (PIK3CA, Homo sapiens, UniProt P42336, E545A)
PIK3CA M1043I: Phosphatidylinositol 4,5-bisphosphate 3-kinase catalytic subunit alpha isoform (PIK3CA, Homo sapiens, UniProt P42336, M1043I)

SMILES | target | test | setting | remaining binding [%]
CCN1CCN(Cc2ccc(C(=O)Nc3ccc(C)c(Oc4ccc5c(c4)CC(=O)N5)c3)cc2C(F)(F)F)CC1 | PIK3CA H1047Y | binding, competition with immobilised ligand | 1 µM | 100
Cc1ccc(NC(=O)c2ccc(CN3CCN(C)CC3)cc2)cc1Nc1nccc(-c2cccnc2)n1 | PIK3CA | cell-free assay, competition with immobilised ligand | 0.1 µM | 100
CN1CCN(c2cnc3c(C4CCN(C(=O)c5ccc(OC(F)(F)F)cc5N)CC4)ncnc3c2)CC1 | PIK3CA E542K | cell-free assay, competition with immobilised ligand | 1 µM | 100
C[C@H]1CCN(c2nccc(-c3cnn4ncccc34)n2)C1 | PIK3CA I800L | binding | 1 µM | 95
FC(F)(F)Oc1cccc(-c2cnc3ccc(-c4ccncc4)nn23)c1 | PIK3CA | cell-free assay, competition with immobilised ligand | 5 µM | 35
CN(C)c1nccc(-c2cnn3ncccc23)n1 | PIK3CA E545K | binding | 1 µM | 83
CN([C@@H]1CCc2c(CC(=O)O)c3cc(S(C)(=O)=O)ccc3n2C1)S(=O)(=O)c1ccc(F)cc1 | PIK3CA Q546K | cell-free assay, competition with immobilised ligand | 1 µM | 100
CN1CCN(c2ccc(Nc3nccc(-c4ccccc4)n3)cc2C(F)(F)F)CC1 | PIK3CA H1047L | binding | 10 µM | 55
O=C(c1ccc(Nc2ncc(Cl)c(-c3ccc(Cl)s3)n2)cc1)N1CCC(N2CCCC2)CC1 | PIK3CA Q546K | binding, competition with immobilised ligand | 1 µM | 100
COc1cnc(Nc2cccc(S(N)(=O)=O)c2)nc1N1CCN(c2ccccc2)C(=O)C1 | PIK3CA E545A | binding, competition with immobilised ligand | 1 µM | 98
Cn1nc(C(F)(F)F)cc1-c1cnc(N2CCc3cc(S(=O)(=O)Nc4c(F)cc(Cl)cc4F)cc(N4CCCC4=O)c32)nc1 | PIK3CA E545K | cell-free assay, competition with immobilised ligand | 1 µM | 82
c1cncc(-c2cccc(Nc3nccc(NC4CCCCC4)n3)c2)c1 | PIK3CA E545K | binding, competition with immobilised ligand | 10 µM | 94
c1ccc(N2CCN(Cc3nc4ccccc4[nH]3)CC2)nc1 | PIK3CA | cell-free assay, competition with immobilised ligand | 1 µM | 100
CN(c1nccc(-c2cnn3ncccc23)n1)C1CC1 | PIK3CA M1043I | binding | 1 µM | 100
CCC(=N\O)/C(C)=C/c1ccc(F)cc1 | PIK3CA E542K | cell-free assay, competition with immobilised ligand | 1 µM | 100
O=C(NCCCN1CCOCC1)c1ccc(Nc2ncc(Cl)c(-c3ccc(Cl)s3)n2)cc1 | PIK3CA M1043I | binding, competition with immobilised ligand | 1 µM | 100
CCN(CC)Cc1cc(Nc2ccnc3cc(Cl)ccc23)ccc1O | PIK3CA | cell-free assay, competition with immobilised ligand | 10 µM | 93
CN1CCN(c2ccc(Nc3nccc(-c4cccc([N+](=O)[O-])c4)n3)cc2C(F)(F)F)CC1 | PIK3CA M1043I | binding | 10 µM | 35
O=C(Nc1c[nH]nc1C(=O)NC1CCNCC1)c1cc(F)cc(F)c1 | PIK3CA E545A | binding, competition with immobilised ligand | 1 µM | 100

SMILES | target | test | setting | remaining binding [%]
C[C@@H](c1ccc(-n2cnc3c(N)ncnc32)cc1)N1CCc2nn(C)c(Cc3ccccc3)c2C1=O | PIK3CA E542K | binding, competition with immobilised ligand | 0.1 µM | 83
C=CC(=O)N1CCC(C(=O)NCC(=O)N2CCN(c3nc(-c4cnc(N)nc4C(F)F)nc(N4CCOCC4)n3)CC2)CC1 | PIK3CA E545A | binding, competition with immobilised ligand | 1 µM | 0.5
O=C(NCCCN1CCOCC1)c1ccc(Nc2nccc(-c3cc4ccccc4s3)n2)cc1 | PIK3CA H1047L | binding, competition with immobilised ligand | 1 µM | 90
COc1ncc2cc3ccccc3nc2c1C#N | PIK3CA E545K | cell-free assay, competition with immobilised ligand | 5 µM | 100
O=C(c1ccc(Nc2nccc(-c3cc4ccccc4s3)n2)cc1)N1CCC(N2CCCC2)CC1 | PIK3CA E545A | binding, competition with immobilised ligand | 1 µM | 100
CCCOc1ccc([C@H]2[C@H](C(=O)O)[C@@H](c3ccc4c(c3)OCO4)CN2CC(=O)Nc2c(CC)cccc2CC)cc1 | PIK3CA I800L | cell-free assay, competition with immobilised ligand | 1 µM | 81
N[C@@H]1CCN(c2nccc(-c3cnn4ncccc34)n2)C1 | PIK3CA E545K | binding | 1 µM | 100
CS(=O)(=O)N1CCCC(NC(=O)[C@H](CCC2CCCCC2)NC(=O)c2ccc(CNC(=O)c3cnc4ccccn34)cc2)C1 (some centres unmarked) | PIK3CA H1047L | cell-free assay, competition with immobilised ligand | 0.1 µM | 100
CC1CCCN1c1nccc(-c2cnn3ncccc23)n1 (centres unmarked) | PIK3CA E542K | binding | 1 µM | 43
O=C(c1ccc(Nc2ncc(Cl)c(-c3cc4ccccc4s3)n2)cc1)N1CCC(N2CCCC2)CC1 | PIK3CA I800L | binding, competition with immobilised ligand | 1 µM | 97
CN(C)c1nccc(-c2cnc3ncccn23)n1 | PIK3CA M1043I | binding | 1 µM | 84
CNC(=O)[C@@H]1CC[C@@H](n2c(-c3ccc4cnccc4c3)nc3ccc(C(=O)NCc4cccc(C(N)=O)c4)cc32)C1 | PIK3CA | binding, competition with immobilised ligand | 1 µM | 100
Cc1cnc(Nc2ccc(C(=O)N3CCC(N4CCCC4)CC3)cc2)nc1-c1cc2ccccc2s1 | PIK3CA H1047Y | binding, competition with immobilised ligand | 1 µM | 65
CN(C)c1ncc(F)c(-c2cnn3ncccc23)n1 | PIK3CA I800L | binding | 1 µM | 46
Nc1ncc2c(n1)-c1c([nH]c3ccc(C#CC4CC4)cc13)CCCC2 | PIK3CA H1047L | binding, competition with immobilised ligand | 1 µM | 80
COc1cnc(Nc2cccc(S(N)(=O)=O)c2)nc1N1CCN(c2ccccc2)CC1 | PIK3CA M1043I | binding, competition with immobilised ligand | 1 µM | 79
COc1ccnn2ncc(-c3ccnc(N(C)C)n3)c12 | PIK3CA I800L | binding | 1 µM | 94
CS(=O)(=O)c1cc(C2(NC(=O)c3cncc4c3cnn4-c3ccc(F)cc3)CC2)ccn1 | PIK3CA Q546K | cell-free assay, competition with immobilised ligand | 1 µM | 66
O=C(NCC1CCOCC1)c1n[nH]cc1NC(=O)c1c(F)cccc1F | PIK3CA E542K | binding, competition with immobilised ligand | 1 µM | 78
